Experimental data of several laboratories.
Each line is one published result; the experiments were not run side by side.
Cell line: MDA-MB-231
Read-out: cell growth or viability

Structure (SMILES)	technique	time	IC50
Cc1cc(NS(=O)(=O)c2ccc(NC(=O)/C(C#N)=C/c3ccncc3)cc2)no1	MTT	48 h	116 µM
Cc1ccc(S(=O)(=O)n2cc(/C=N/NC(=O)Cc3cc(F)cc(F)c3)c3ccccc32)cc1	MTT	48 h	32.1 µM
C[C@H]1[C@H](C)CC[C@]2(C)CC[C@]3(C)C(=CC(=O)[C@@H]4[C@@]5(C)CC[C@@H](O)[C@](C)(C(=O)NCc6cn(-c7cccc(C(F)(F)F)c7)nn6)[C@@H]5CC[C@]43C)[C@H]12	MTT	24 h	70.4 µM
Nc1ccn([C@@H]2O[C@H](CO)[C@@H](O)C2(F)F)c(=O)n1	MTT	48 h	4.07 mg/L
COc1ccccc1/C=N/N=C1\C(=O)Nc2ccccc21	MTT	24 h	41.2 mg/L
CC(C)=CCc1ncc(/C=C2\NC(=O)[C@H](C(C)C)NC2=O)[nH]1	SRB		> 15 µM
O=C1Nc2ccccc2/C1=N/N=C/c1cccc([N+](=O)[O-])c1	MTT	24 h	38.3 mg/L
COc1cccc(NC(=O)Nc2ccc(Oc3nc4ccccc4n4cnnc34)cc2)c1	MTT	24 h	21.7 µM
Cc1ccc(S(=O)(=O)n2cc(/C=N/NC(=O)c3ccccc3)c3ccccc32)cc1	MTT	48 h	24.1 µM
Cc1ccc(C(C)C)c(OC2=C(Cl)C(=O)c3ccccc3C2=O)c1	MTT	24 h	60 mg/L
CN1CCc2c(c3ccccc3n2Cc2ccc(C(=O)NO)cc2)C1	CCK-8	48 h	24.7 µM
C[C@H]1[C@H](C)CC[C@]2(C(=O)O)CC[C@]3(C)C(=CC[C@@H]4[C@@]5(C)CC[C@H](O)C(C)(C)[C@@H]5CC[C@]43C)[C@H]12	thymidine uptake	24 h	13.1 µM
CC(C)CNC(=S)N/N=C/c1cccc2cc3ccccc3nc12	MTT	48 h	> 50 µM
O=c1[nH]cc(F)c(=O)[nH]1	MTT	48 h	12.2 µM
COc1cccc2c1C(=O)c1c(O)c3c(c(O)c1C2=O)C[C@@](O)(C(=O)CO)C[C@@H]3O[C@H]1C[C@H](N)[C@H](O)[C@H](C)O1	SRB		0.18 µM
CC(=O)O[C@@]12CO[C@@H]1C[C@H](O)[C@@]1(C)C(=O)[C@H](O)C3=C(C)[C@@H](OC(=O)[C@H](O)[C@@H](NC(=O)OC(C)(C)C)c4ccccc4)C[C@@](O)([C@@H](OC(=O)c4ccccc4)[C@H]21)C3(C)C	MTT	24 h	> 50 mg/L
Cc1ccc(S(=O)(=O)n2cc(/C=N/NC(=O)Cc3ccc(F)cc3F)c3ccccc32)cc1	MTT	48 h	26.4 µM
COc1cccc2c1C(=O)c1c(O)c3c(c(O)c1C2=O)C[C@@](O)(C(=O)CO)C[C@@H]3O[C@H]1C[C@H](N)[C@H](O)[C@H](C)O1	MTT	24 h	6.08 µM
CC(C)[C@@H]1NC(=O)[C@H](Cc2c[nH]cn2)NC1=O	SRB		> 15 µM

Structure (SMILES)	technique	time	IC50
C[C@H]1[C@H](C)CC[C@]2(C)CC[C@]3(C)C(=CC(=O)[C@@H]4[C@@]5(C)CC[C@@H](O)[C@](C)(C(=O)NCc6cn(-c7ccccc7)nn6)[C@@H]5CC[C@]43C)[C@H]12	MTT	24 h	103 µM
COc1cc([C@@H]2c3cc4c(cc3[C@@H](O[C@@H]3O[C@@H]5CO[C@@H](C)O[C@H]5[C@H](O)[C@H]3O)[C@H]3COC(=O)[C@H]23)OCO4)cc(OC)c1O	ATP luminescence	48 h	2.15 µM
C[C@H]1[C@H](C)CC[C@]2(C)CC[C@]3(C)C(=CC(=O)[C@@H]4[C@@]5(C)CC[C@@H](O)[C@](C)(C(=O)NCc6cn(-c7ccc(Br)cc7)nn6)[C@@H]5CC[C@]43C)[C@H]12	MTT	24 h	72.5 µM
CO[C@H]1[C@H](O[C@H]([C@H]2O[C@@H](n3ccc(=O)[nH]c3=O)[C@H](O)[C@@H]2O)[C@H](NCCCNC(=O)[C@@H](NC(=O)[C@@H](NC(=O)N[C@H](C(=O)O)C(C)C)[C@@H]2CCN=C(N)N2)[C@@H](OC(=O)CCCCCCCCCCCCN(O)C(=N)N)C(C)C)C(=O)O)O[C@H](CN)[C@H]1O	WST-1		0.98 µM
CNC(=S)N/N=C/c1cccc2cc3ccccc3nc12	MTT	48 h	18.9 µM
Cc1cc(NS(=O)(=O)c2ccc(NC(=O)/C(C#N)=C/c3ccc(N4CCOCC4)cc3)cc2)no1	MTT	48 h	83.3 µM
CC(C)(C)c1cnc(CSc2cnc(NC(=O)C3CCN(C(=O)CCCCCCCN4Cc5cc6c(cc5C4)C(=O)N(C4CCC(=O)NC4=O)C6=O)CC3)s2)o1 (stereo not shown)	MTT		0.0796 µM
O=C(Nc1ccc(Cl)cc1)Nc1ccc(Oc2nc3ccccc3n3cnnc23)cc1	MTT	24 h	> 68 µM
Cc1ccc(S(=O)(=O)n2cc(/C=N/NC(=O)c3ccccc3Br)c3ccccc32)cc1	MTT	48 h	29.4 µM
COc1cccc2c1C(=O)c1c(O)c3c(c(O)c1C2=O)C[C@@](O)(C(=O)CO)C[C@@H]3O[C@H]1C[C@H](N)[C@H](O)[C@H](C)O1	MTT	48 h	0.2 µM
Cc1ccc(S(=O)(=O)n2cc(/C=N/NC(=O)c3ccc(C)c(F)c3)c3ccccc32)cc1	MTT	48 h	21.3 µM
Fc1ccc(NC(=S)N/N=C/c2cccc3cc4ccccc4nc23)cc1	MTT	48 h	> 50 µM
CC(=O)N1CCC(Nc2cc(C(=O)NC[C@H](O)CN3CCc4ccccc4C3)ncn2)CC1	CCK-8	72 h	> 100 µM
Cc1ccc(S(=O)(=O)n2cc(/C=N/NC(=O)c3ccc(C(F)(F)F)cc3)c3ccccc32)cc1	MTT	48 h	19.2 µM
CCCNC(=S)N/N=C/c1cccc2cc3ccccc3nc12	MTT	48 h	> 50 µM
Cc1ccc(S(=O)(=O)n2cc(/C=N/NC(=O)c3ccc(Br)cc3)c3ccccc32)cc1	MTT	48 h	22.4 µM
COc1ccccc1-n1cc(CNC(=O)[C@@]2(C)[C@H](O)CC[C@@]3(C)[C@H]2CC[C@]2(C)[C@@H]3C(=O)C[C@@H]3[C@@H]4[C@@H](C)[C@H](C)CC[C@]4(C)CC[C@]32C)nn1	MTT	24 h	71.2 µM
COc1cc([C@@H]2c3cc4c(cc3[C@@H](O[C@@H]3O[C@@H]5CO[C@@H](C)O[C@H]5[C@H](O)[C@H]3O)[C@H]3COC(=O)[C@H]23)OCO4)cc(OC)c1O	SRB	72 h	3.3 µM
